Published values gathered from unrelated publications.
Each line is one published result; the experiments were not run side by side.
Target: Mitogen-activated protein kinase kinase kinase kinase 4 (MAP4K4, Homo sapiens, UniProt O95819)

| Structure (SMILES) | effect on | mode | technique | tested at | measurement | result |
| --- | --- | --- | --- | --- | --- | --- |
| O=C1Nc2ccc(Cl)cc2C1=Cc1cc(Cl)c(O)c(Cl)c1 | cell-free assay |  |  | 0.5 µM | remaining signal | 4.48% |
| Cc1sc(C(=O)NC2COC2)cc1-n1cc(NC(=O)Nc2c(F)cccc2Cl)cn1 | enzyme activity | inhibitor |  | 10 µM | remaining activity | 93.4% |
| N#CCCc1ccc2c(c1)-c1[nH]c3ccc([N+](=O)[O-])cc3c1CC(=O)N2 | cell-free assay |  |  | 0.5 µM | remaining signal | 6.82% |
| CC(C)(C)c1nc2c(s1)c1nc(N)ncc1c1ccc(NS(=O)(=O)c3c(F)cccc3F)c(F)c12 | enzyme activity | inhibitor | radiometric | 1 µM | remaining activity | 95% |
| O=C1NC(=O)c2cc(Nc3ccc(F)cc3)c(Nc3ccc(F)cc3)cc21 | cell-free assay |  |  | 0.5 µM | remaining signal | 91.2% |
| CCCCN(CCCC)C(=O)CN1C[C@@H](c2cc(OC)c3c(c2)OCO3)[C@H](C(=O)O)[C@H]1CC(C)(C)CCC | cell-free assay |  | competition with immobilised ligand | 1 µM | remaining binding | 88.9% |
| Oc1ccc(-c2nc(-c3ccncc3)c(-c3ccc(F)cc3)[nH]2)cc1 | cell-free assay |  |  | 0.5 µM | remaining signal | 86.5% |
| CC(C)CC(=O)N1CCc2nc(-c3ccc(Br)cc3)nc(N(C)Cc3ccccc3)c2C1 | cell-free assay |  | competition with immobilised ligand | 0.1 µM | remaining binding | 84% |
| Cc1ccc(C(=O)Nc2ccc(CN3CCN(C)CC3)c(C(F)(F)F)c2)cc1C#Cc1cnc2cccnn12 | enzyme activity | inhibitor |  | 23.5 nM | remaining activity | 27% |
| CO[C@@H](C)c1c(Nc2ccc([C@@H](N(C)C(=O)C3CCS(=O)(=O)CC3)C(F)(F)F)cc2)cnc2cc(Cl)nn12 | cell-free assay |  | competition with immobilised ligand | 1 µM | remaining binding | 100% |
| Nc1ncnc2occ(-c3ccc(NC(=O)Nc4cc(C(F)(F)F)ccc4F)cc3)c12 | cell-free assay | inhibitor |  | 20 µM | remaining signal | 0% |
| O=C(O)c1cc(-c2ccc(C3CCNCC3)cc2)c2ccc(-c3ccc(C(F)(F)F)cc3)cc2c1 | cell-free assay |  | competition with immobilised ligand | 1 µM | remaining binding | 87% |
| CSc1nc(C)c(-c2ccnc(Nc3ccc(N4CCOCC4)cc3)c2)[nH]1 | enzyme activity | inhibitor |  | 10 µM | inhibition | 77.9% |
| COc1cc2ncnc(Nc3ccc(Oc4ccccc4)c(C)c3C)c2cc1OC | enzyme activity | inhibitor |  | 1 µM | inhibition | -3% |
| O=C(Nc1cnn(-c2csc(C(=O)NC3COC3)c2)c1)Nc1c(F)cccc1Cl | enzyme activity | inhibitor |  | 5 µM | remaining activity | 90.4% |
| Cc1ccc(Nc2nccc(N(C)c3ccc4c(C)n(C)nc4c3)n2)cc1S(N)(=O)=O | enzyme activity | inhibitor |  | 0.5 µM | remaining activity | 77.4% |
| Cc1c(NC(=O)c2cc(C(N)=O)nc3cc(F)ccc23)c(C(F)(F)F)nn1Cc1ccc(C(C)(C)C)cc1 | cell-free assay |  | competition with immobilised ligand | 1 µM | remaining binding | 76% |
| CC(C)(O)[C@H]1CC[C@H](Nc2ccc3ncc(-c4cccc(C(F)(F)F)c4)n3n2)CC1 | enzyme activity | inhibitor |  | 1 µM | remaining activity | 90.6% |
